Experimental data published in PMC10149104 (Journal of medicinal chemistry, 2023).
Where a SMILES comes first, the peptide text is derived from it.

Experiments:
recombinant human PEPD = target: T1, recombinant human PEPD (Homo sapiens, UniProt P12955); test: Inhibition of recombinant PEPD, alanine release assay; assay type: biochemical
T1 sequence (P12955 1-493): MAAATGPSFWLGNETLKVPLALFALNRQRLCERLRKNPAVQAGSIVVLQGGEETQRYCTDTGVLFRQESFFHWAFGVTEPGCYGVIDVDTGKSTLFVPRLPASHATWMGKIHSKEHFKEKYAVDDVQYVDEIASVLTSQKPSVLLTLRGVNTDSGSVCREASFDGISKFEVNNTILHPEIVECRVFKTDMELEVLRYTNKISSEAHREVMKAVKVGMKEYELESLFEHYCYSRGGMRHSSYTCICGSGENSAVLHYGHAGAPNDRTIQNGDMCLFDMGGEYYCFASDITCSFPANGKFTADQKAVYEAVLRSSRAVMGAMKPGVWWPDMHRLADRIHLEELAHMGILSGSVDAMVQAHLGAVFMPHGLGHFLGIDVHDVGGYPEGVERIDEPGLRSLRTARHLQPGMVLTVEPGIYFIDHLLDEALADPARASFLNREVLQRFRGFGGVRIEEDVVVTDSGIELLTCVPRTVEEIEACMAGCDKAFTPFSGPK

MV4;11 CASP1^−/− cells = test: CellTiter-Glo cell viability, CASP1 knockout MV4; assay type: cell-based, human; conditions: for Cell death independent of CASP1 in MV4;11 cells (in words): WT and CASP1^−/− MV4;11, CTG, 24 h
Outline: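 CASP1-knockout MV4;11 cells (generated previously) are grown alongside wild type in RPMI 1640 with 10% FBS at 37 °C in 5% CO2. Cells are plated at 2000 per well in 384-well plates and dosed by pin tool in three-fold dilutions, topping at 100 μM (down to 15.2 nM) or 10 μM (down to 1.5 nM). After 24 h, CellTiter-Glo luminescence is read (2 min shake, 10 min at 25 °C). IC50 values are means ± SEM of three biological replicates.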

recombinant XPNPEP1 = recombinant XPNPEP1 (Homo sapiens, UniProt Q9NQW7); test: Inhibition of recombinant XPNPEP1, H-Lys; assay type: biochemical; conditions: for XPNPEP1 inhibition (in words): recombinant XPNPEP1
MV4;11 WT cells = test: CellTiter-Glo cell viability, WT MV4; assay type: cell-based, human; conditions: CTG, 24 h
[1] = Stability in cell culture supernatants; assay type: in vitro ADME
Outline: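 Test compounds are incubated in conditioned medium collected from MV4;11 cultures for 24 h at 37 °C. Intact compound and the free acid product are then quantified by LC/MS, with species identified by retention time. Values are means ± SEM of three biological replicates.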

OCI-AML2 cells = test: PI uptake in OCI-AML2 cells; assay type: cell-based, human; conditions: 6.25 μM, compared to CQ31
Outline: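 OCI-AML2 cells (2 × 10^4 per well, 384-well, RPMI) are treated with 6.25 μM compound, with PI added at 10 μM final. PI fluorescence (Ex/Em 535/617 nm) is recorded at 37 °C every 5 min over 6 h. Signals are baseline-corrected to DMSO vehicle and normalized to the maximum response. Values are means ± SEM of three biological replicates.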

[2] = tested on: DOX-inducible CARD8 E274R mutant THP-1 cells; test: CARD8 E274R mutant NT degradation assay in CARD8^−/− THP-1 cells; assay type: cell-based, human; conditions: DOX 100 ng/mL 16 h; VbP 10 μM, CQ31/CQ80 20 μM, VP-OMe 1 mM, MeBs 10 μM; 6 h
Outline: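 Parental CARD8-knockout THP-1 cells carry a stably integrated doxycycline-inducible CARD8 E274R construct. Cells are grown in RPMI 1640 with L-glutamine and 10% FBS at 37 °C in 5% CO2. They are induced with or without DOX (100 ng/mL, 16 h), then exposed to test compounds for 6 h.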

[3] = target: CARD8-DPP9 ternary complex in HEK 293T^CASP1+GSDMD cells (Homo sapiens, UniProt Q86TI2); test: dTAG-based CARD8-DPP9 ternary complex disruption assay; assay type: cell-based; conditions: dTAG-13 500 nM; VbP 10 μM, CQ31 20 μM, CQ80 20 μM, VP-OMe 1 mM; 6 h; LDH release
Chain of CARD8-DPP9 ternary complex in HEK 293T^CASP1+GSDMD cells (Q86TI2 whole entry, one chain of several): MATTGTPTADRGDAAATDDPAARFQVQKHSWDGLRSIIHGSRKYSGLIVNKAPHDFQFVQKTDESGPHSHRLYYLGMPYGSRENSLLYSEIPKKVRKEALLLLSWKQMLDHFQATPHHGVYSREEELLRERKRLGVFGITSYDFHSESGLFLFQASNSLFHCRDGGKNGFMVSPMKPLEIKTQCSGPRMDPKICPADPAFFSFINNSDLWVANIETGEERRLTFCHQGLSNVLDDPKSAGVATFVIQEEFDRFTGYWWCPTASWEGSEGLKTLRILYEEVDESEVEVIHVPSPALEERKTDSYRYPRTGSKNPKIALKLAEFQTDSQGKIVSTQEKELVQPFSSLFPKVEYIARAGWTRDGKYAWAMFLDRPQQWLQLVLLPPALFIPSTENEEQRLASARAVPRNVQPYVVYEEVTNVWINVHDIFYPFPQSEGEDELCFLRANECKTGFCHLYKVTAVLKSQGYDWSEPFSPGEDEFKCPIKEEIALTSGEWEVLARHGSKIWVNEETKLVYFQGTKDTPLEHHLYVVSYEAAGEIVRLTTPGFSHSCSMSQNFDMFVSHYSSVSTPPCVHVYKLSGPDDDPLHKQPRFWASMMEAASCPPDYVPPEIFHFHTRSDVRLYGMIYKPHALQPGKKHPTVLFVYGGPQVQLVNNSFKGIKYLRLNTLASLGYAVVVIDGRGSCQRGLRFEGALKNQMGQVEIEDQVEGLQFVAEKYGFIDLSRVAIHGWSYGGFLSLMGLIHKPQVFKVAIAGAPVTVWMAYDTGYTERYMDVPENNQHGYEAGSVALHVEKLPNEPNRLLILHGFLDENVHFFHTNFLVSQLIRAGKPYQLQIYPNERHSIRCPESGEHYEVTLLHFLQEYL

Chain of recombinant XPNPEP1 (Q9NQW7 whole entry): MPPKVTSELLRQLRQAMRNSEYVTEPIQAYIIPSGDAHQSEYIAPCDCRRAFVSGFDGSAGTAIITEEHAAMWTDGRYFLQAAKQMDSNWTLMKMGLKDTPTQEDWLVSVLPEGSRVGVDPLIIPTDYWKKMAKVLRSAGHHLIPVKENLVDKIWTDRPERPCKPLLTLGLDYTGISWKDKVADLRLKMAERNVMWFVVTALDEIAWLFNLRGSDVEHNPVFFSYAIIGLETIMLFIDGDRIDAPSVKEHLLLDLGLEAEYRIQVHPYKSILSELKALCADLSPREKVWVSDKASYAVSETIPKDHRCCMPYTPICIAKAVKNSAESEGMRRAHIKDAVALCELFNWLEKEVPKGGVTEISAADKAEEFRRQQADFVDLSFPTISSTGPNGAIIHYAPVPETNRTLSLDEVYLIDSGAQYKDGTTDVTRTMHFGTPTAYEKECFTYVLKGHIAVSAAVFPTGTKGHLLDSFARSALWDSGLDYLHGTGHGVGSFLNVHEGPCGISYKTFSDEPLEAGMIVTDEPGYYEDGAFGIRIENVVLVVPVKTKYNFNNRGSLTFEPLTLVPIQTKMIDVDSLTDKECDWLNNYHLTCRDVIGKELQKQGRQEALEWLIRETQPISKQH

Row | PEPD inhibition (in words) (recombinant human PEPD) | SMILES | Cytotoxicity / activity against MV4;11 cells (in words) (MV4;11 WT cells) | also measured
1 | very weak PEPD and XPNPEP1 inhibitors | COC(=O)[C@H](CC(C)C)NC(=O)[C@@H](O)[C@H](N)CC(C)C [CQ52, Methyl ((2S,3R)-3-Amino-2-hydroxy-5-methylhexanoyl)-l-leucinate] | – | Cell death independent of CASP1 in MV4;11 cells (in words) (MV4;11 CASP1^−/− cells): triggered CASP1-independent cell death; XPNPEP1 inhibition (in words) (recombinant XPNPEP1): very weak PEPD and XPNPEP1 inhibitors
2 | – | CC(C)C[C@@H](N)[C@H](O)C(=O)N1CCC[C@H]1CNS(C)(=O)=O [CQ53, N-(((S)-1-((2S,3R)-3-Amino-2-hydroxy-5-methylhexanoyl)-pyrrolidin-2-yl)methyl)methanesulfon-amide] | completely inactive in cells | –
3 | – | COC(=O)[C@@H]1CCCN1C(=O)[C@@H](O)[C@H](N)C1CC1 [CQ62, Methyl ((2S,3R)-3-Amino-3-cyclopropyl-2-hydroxypropanoyl)-l-prolinate] | almost completely inactive | –
4 | very weak PEPD and XPNPEP1 inhibitors | COC(=O)[C@H](Cc1ccccc1)NC(=O)[C@@H](O)[C@H](N)CC(C)C [CQ72, Methyl ((2S,3R)-3-Amino-2-hydroxy-5-methylhexanoyl)-l-phenylalaninate] | – | Cell death independent of CASP1 in MV4;11 cells (in words) (MV4;11 CASP1^−/− cells): triggered CASP1-independent cell death; XPNPEP1 inhibition (in words) (recombinant XPNPEP1): very weak PEPD and XPNPEP1 inhibitors
5 | inhibited PEPD and XPNPEP1 similarly | CC(C)C[C@@H](N)[C@H](O)C(=O)N1CCC[C@H]1C(=O)OC1CCCC1 [CQ94, Cyclopentyl ((2S,3R)-3-Amino-2-hydroxy-5-methylhexanoyl)-L-prolinate] | slightly more toxic | XPNPEP1 inhibition (in words) (recombinant XPNPEP1): inhibited PEPD and XPNPEP1 similarly
6 | – | CC(C)C[C@@H](N)[C@H](O)C(=O)N1CCC[C@H]1C(N)=O [CQ49, (S)-1-((2S,3R)-3-Amino-2-hydroxy-5-methylhexanoyl)-pyrrolidine-2-carboxamide] | retained similar PEPD/XPNPEP1 inhibition and cytotoxicity as CQ31 | –
7 | – | CC(C)C[C@H](NC(=O)[C@@H]1CCCN1C(=O)[C@@H](O)[C@H](N)CC(C)C)C(=O)NCCc1ccccc1 [CQ116, (S)-1-((2S,3R)-3-Amino-2-hydroxy-5-methylhexanoyl)-N-((S)-4-methyl-1-oxo-1-(phenethylamino)pentan-2-yl)pyrrolidine-2-carboxamide] | – | Stability in cell culture supernatants (in words) [1]: completely stable
8 | – | CC(C)C[C@@H](N)[C@H](O)C(=O)N1CCCC1 [CQ76, (2S,3R)-3-Amino-2-hydroxy-5-methyl-1-(pyrrolidin-1-yl)hexan-1-one] | abrogated all activity | –
9 | – | C[C@H](NC(=O)[C@@H]1CCCN1C(=O)[C@@H]1CCCN1C(=O)[C@@H](O)[C@H](N)Cc1ccccc1)C(N)=O [apstatin, reference compound] | not cytotoxic at all | IC50 (MV4;11 CASP1^−/− cells; read-out: MV4;11 CASP1^−/− IC50, CTG cell viability after 24 h treatment): > 20 µM; IC50 (recombinant XPNPEP1; read-out: XPNPEP1 IC50 (μM ± SEM), recombinant XPNPEP1, H-Lys(abz)-Pro-Pro-pNA cleavage, means ± SEM of three biological replicates): 18 ± 1.7 µM
10 | – | COC(=O)[C@@H]1CCCN1C(=O)[C@@H](O)[C@H](N)C12CC3CC(CC(C3)C1)C2 [CQ47, Methyl ((2S,3R)-3-(Adamantan-1-yl)-3-amino-2-hydroxypropanoyl)-l-prolinate] | almost completely inactive | –
11 | – | COC(=O)[C@@H](NC(=O)[C@@H]1CCCN1C(=O)[C@@H](O)[C@H](N)CC(C)C)C(C)C [CQ78, Methyl ((2S,3R)-3-Amino-2-hydroxy-5-methylhexanoyl)-l-prolyl-l-valinate] | – | Rate of lytic cell death by PI uptake in OCI-AML2 cells (OCI-AML2 cells): caused more rapid lytic cell death
12 | retained PEPD inhibition | COC(=O)[C@@H]1CCCN1C(=O)[C@@H](O)[C@H](N)CCCCO [CQ75] | lost cytotoxicity | –
13 | – | COC(=O)[C@H](CC(C)C)NC(=O)[C@@H](O)[C@H](N)Cc1ccccc1 [MeBs, bestatin methyl ester, reference compound] | – | Additional cell death in CARD8 E274R assay (NT degradation) [2]: still induce considerably more cell death; Cell death independent of CASP1 in MV4;11 cells (in words) (MV4;11 CASP1^−/− cells): CASP1-independent cell death
14 | – | COC(=O)[C@@H]1C[C@H](O)CN1C(=O)[C@@H](O)[C@H](N)CC(C)C [CQ39, Methyl (2S,4S)-1-((2S,3R)-3-Amino-2-hydroxy-5-methylhexano-yl)-4-hydroxypyrrolidine-2-carboxylate] | completely inactive | –
15 | more potent than CQ31 | CC(C)C[C@@H](N)C(O)C(=O)N1CCC[C@H]1C(=O)O (stereo partly drawn) [CQ04, (2S,3R)-3-amino-2-hydroxy-5-methyl-hexanoyl-proline] | – | XPNPEP1 inhibition (in words) (recombinant XPNPEP1): more potent than CQ31
16 | – | CC(C)C[C@@H](N)[C@H](O)C(=O)N1CCC[C@H]1c1nnn[nH]1 [CQ99, (2S,3R)-1-((S)-2-(1H-Tetrazol-5-yl)pyrrolidin-1-yl)-3-amino-2-hydroxy-5-methylhexan-1-one] | completely inactive in cells | –
17 | inhibited PEPD and XPNPEP1 similarly | CC(C)C[C@@H](N)[C@H](O)C(=O)N1CCC[C@H]1C(=O)OC(C)(C)C [CQ34, tert-Butyl ((2S,3R)-3-Amino-2-hydroxy-5-methylhexanoyl)-L-pro-linate] | slightly more toxic | Stability in cell culture supernatants (in words) [1]: considerably more stable than CQ31 or CQ94; Time after which completely hydrolyzed [1]: ≤ 8 h; XPNPEP1 inhibition (in words) (recombinant XPNPEP1): inhibited PEPD and XPNPEP1 similarly
18 | – | CONC(=O)[C@@H]1CCCN1C(=O)[C@@H](O)[C@H](N)CC(C)C [CQ55, (S)-1-((2S,3R)-3-Amino-2-hydroxy-5-methylhexanoyl)-N-methoxypyrrolidine-2-carboxamide] | completely inactive in cells | –
19 | – | CC(C)CCNC(=O)[C@@H]1CCCN1C(=O)[C@@H](O)[C@H](N)CC(C)C [CQ95, (S)-1-((2S,3R)-3-Amino-2-hydroxy-5-methylhexanoyl)-N-isopentylpyrrolidine-2-carboxamide] | retained similar PEPD/XPNPEP1 inhibition and cytotoxicity as CQ31 | –
20 | – | COC(=O)[C@@H]1CCCN1C(=O)[C@@H](N)C(C)C [VP-OMe, reference compound] (H-Val-Pro-OMe) | – | Additional cell death in CARD8 E274R assay (NT degradation) [2]: did not cause substantially more death; Pyroptosis after dTAG-13 treatment (ternary complex destabilization) [3]: induce more pyroptosis after dTAG-13 treatment
21 | – | COC(=O)[C@@H]1CCCN1C(=O)[C@@H](O)[C@H](N)Cc1ccccc1 [CQ42, Methyl ((2S,3R)-3-Amino-2-hydroxy-4-phenylbutanoyl)-l-prolinate] | almost completely inactive | –

Row | SMILES | PEPD inhibition (in words) (recombinant human PEPD) | Cytotoxicity / activity against MV4;11 cells (in words) (MV4;11 WT cells) | also measured
22 | CC(C)C[C@H](NC(=O)[C@@H]1CCCN1C(=O)[C@@H](O)[C@H](N)CC(C)C)C(=O)O [CQ92] | more potent inhibitor of both PEPD and XPNPEP1 than CQ80 | – | XPNPEP1 inhibition (in words) (recombinant XPNPEP1): more potent inhibitor of both PEPD and XPNPEP1 than CQ80
